According to ChEMBL document CHEMBL1126705, “16 beta-([18F]fluoro)estrogens: systematic investigation of a new series of fluorine-18-labeled estrogens as potential imaging agents for estrogen-receptor-positive breast tumors” (J Med Chem, 1993):

Tests used:
[1] = biological target: T1, Alpha-fetoprotein (Rattus norvegicus) (UniProt P02773); assay: Relative binding affinity for Alphafetoprotein
T1 sequence (whole entry): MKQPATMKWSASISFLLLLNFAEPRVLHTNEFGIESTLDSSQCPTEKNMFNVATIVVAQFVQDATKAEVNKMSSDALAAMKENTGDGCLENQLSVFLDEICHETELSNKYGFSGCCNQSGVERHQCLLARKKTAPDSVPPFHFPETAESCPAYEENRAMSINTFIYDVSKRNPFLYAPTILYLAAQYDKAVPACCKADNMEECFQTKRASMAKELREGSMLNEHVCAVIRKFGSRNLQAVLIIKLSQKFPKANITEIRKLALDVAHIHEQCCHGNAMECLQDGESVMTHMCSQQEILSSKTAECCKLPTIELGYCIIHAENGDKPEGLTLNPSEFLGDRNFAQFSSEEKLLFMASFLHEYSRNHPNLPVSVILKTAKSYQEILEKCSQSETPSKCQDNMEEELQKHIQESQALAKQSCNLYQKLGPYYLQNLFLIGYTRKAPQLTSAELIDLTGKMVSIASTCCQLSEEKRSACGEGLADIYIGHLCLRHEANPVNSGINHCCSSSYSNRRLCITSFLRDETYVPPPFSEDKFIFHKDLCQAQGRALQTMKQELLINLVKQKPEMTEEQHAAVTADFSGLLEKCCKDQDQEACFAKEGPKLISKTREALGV

[2] = Partition coefficient (logP); assay type: physicochemical; settings: octanol/water
Summary of the method: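 Octanol/water log P estimated from log k'w measured by reversed-phase HPLC (Minick method) on a C8 silica column.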

[3] = biological target: T2, Sex hormone-binding globulin (Homo sapiens) (UniProt P04278); assay: Relative binding affinity against sex steroid binding protein (SBP)
T2 sequence (whole entry): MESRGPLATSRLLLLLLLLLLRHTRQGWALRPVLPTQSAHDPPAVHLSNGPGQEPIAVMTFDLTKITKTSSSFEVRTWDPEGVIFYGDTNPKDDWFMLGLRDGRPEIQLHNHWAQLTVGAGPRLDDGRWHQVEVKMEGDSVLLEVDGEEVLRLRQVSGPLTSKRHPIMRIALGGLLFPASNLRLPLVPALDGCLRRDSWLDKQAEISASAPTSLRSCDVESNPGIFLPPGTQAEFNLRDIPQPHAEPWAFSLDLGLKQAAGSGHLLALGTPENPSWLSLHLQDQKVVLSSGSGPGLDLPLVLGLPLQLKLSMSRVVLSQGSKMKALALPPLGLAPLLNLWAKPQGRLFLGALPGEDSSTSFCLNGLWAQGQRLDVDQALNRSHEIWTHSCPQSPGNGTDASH

[4] = biological target: T3, Estrogen receptor (Rattus norvegicus) (UniProt P06211+Q62986)
[5] = biological target: T3, Estrogen receptor (Rattus norvegicus); remark: listed apart in the source
Rattus norvegicus [6] = assay: Tested in vivo for the biodistribution in rat muscle at 1 hour after intravenous dose of 50 microCi of drug in 10%ethanol saline; assay type: ADME, organism-based, Muscle tissue
Summary of the method: (§1)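 Immature (25-day-old) female Sprague-Dawley rats, ether-anesthetized, given the fluorine-18-labeled estrogen by femoral vein injection in 10% ethanol saline. […] Other groups were killed by decapitation at 1 or 3 h. Blood and organs were weighed and gamma-counted. Data are % injected dose/g, mean ± SD, typically n = 5 per group.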

Rattus norvegicus [7] = assay: Tested in vivo for the biodistribution in rat kidney at 1 hour after intravenous dose of 50 microCi of the drug and 15 u g of estradiol; assay type: ADME, organism-based; summary of the method: as §1
Rattus norvegicus [8] = assay: Tested in vivo for the biodistribution in rat liver at 1 hour after intravenous dose of 50 microCi of drug in 10%ethanol saline; assay type: ADME, organism-based; summary of the method: as §1
Rattus norvegicus [9] = assay: Tested in vivo for the biodistribution in rat fat at 1 hour after intravenous dose of 50 microCi of drug in 10%ethanol saline; assay type: ADME, organism-based, Adipose tissue
Summary of the method: (§2)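 Ether-anesthetized 25-day-old female Sprague-Dawley rats (~40–53 g) got the [18F] tracer in 10% ethanol saline via femoral vein. Rats were decapitated at 1 or 3 h, and blood and organs were weighed and gamma-counted. Values are % injected dose/g as mean ± SD, n = 5 per time point.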

Rattus norvegicus [10] = assay: Tested in vivo for the biodistribution in rat kidney at 1 hour after intravenous dose of 50 microCi of drug in 10%ethanol saline; assay type: ADME, organism-based; summary of the method: as §2
Rattus norvegicus [11] = assay: Tested in vivo for the biodistribution in rat uterus/blood at 1 hour after intravenous dose of 50 microCi of the drug and 15 ug of estradiol; assay type: ADME, organism-based
Summary of the method: (§3)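 Female Sprague-Dawley rats, 25 days old (~40–53 g), ether-anesthetized, given the 18F-labeled estrogen iv via femoral vein in 10% ethanol saline. […] Others were sacrificed by decapitation at 1 or 3 h. Blood and organs were excised, weighed and gamma counted as % injected dose/g, mean ± SD, typically n = 5 (4–6).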

Rattus norvegicus [12] = assay: Tested in vivo for the biodistribution in rat uterus/muscle at 1 hour after intravenous dose of 50 microCi of the drug and 15 ug of estradiol; assay type: ADME, organism-based, Muscle tissue; summary of the method: as §3
Rattus norvegicus [13] = assay: Tested in vivo for the biodistribution in blood of female rat after 3 hours following an intravenous dose of 50 microCi of drug in 10%ethanol saline; assay type: ADME, organism-based; summary of the method: as §2
Rattus norvegicus [14] = assay: Tested in vivo for the biodistribution in blood of female rat at 1 hour after intravenous dose of 50 microCi of the drug and 15 u g of estradiol; assay type: ADME, organism-based
Rattus norvegicus [15] = assay: Tested in vivo for the biodistribution in rat bone after 3 hours following an intravenous dose of 50 microCi of drug in 10%ethanol saline; assay type: ADME, organism-based, Bone element; summary of the method: as §2
Rattus norvegicus [16] = assay: Tested in vivo for the biodistribution in blood of female rat at 1 hour after intravenous dose of 50 microCi of drug in 10%ethanol saline; assay type: ADME, organism-based; summary of the method: as §2
Rattus norvegicus [17] = assay: Tested in vivo for the biodistribution in rat ovaries at 1 hour after intravenous dose of 50 microCi of the drug and 15 ug of estradiol; assay type: ADME, organism-based, Female gonad; summary of the method: as §1
Rattus norvegicus [18] = assay: Tested in vivo for the biodistribution in rat bone at 1 hour after intravenous dose of 50 microCi of drug in 10%ethanol saline; assay type: ADME, organism-based, Bone element; summary of the method: as §2
Rattus norvegicus [19] = assay: Tested in vivo for the biodistribution in rat uterus at 1 hour after intravenous dose of 50 microCi of the drug and 15 ug of estradiol; assay type: ADME, organism-based; summary of the method: as §3
Rattus norvegicus [20] = assay: Tested in vivo for the biodistribution in rat fat after 3 hours following an intravenous dose of 50 microCi of drug in 10%ethanol saline; assay type: ADME, organism-based, Adipose tissue; summary of the method: as §2
Rattus norvegicus [21] = assay: Tested in vivo for the biodistribution in rat uterus/muscle at 1 hour after intravenous dose of 50 microCi of drug in 10%ethanol saline; assay type: ADME, organism-based, Muscle tissue; summary of the method: as §3
Rattus norvegicus [22] = assay: Tested in vivo for the biodistribution in rat uterus/muscle after 3 hours following an intravenous dose of 50 microCi of drug in 10%ethanol saline; assay type: ADME, organism-based, Muscle tissue; summary of the method: as §3
Rattus norvegicus [23] = assay: Tested in vivo for the biodistribution in rat thymus at 1 hour after intravenous dose of 50 microCi of drug in 10%ethanol saline; assay type: ADME, organism-based; summary of the method: as §1
Rattus norvegicus [24] = assay: Tested in vivo for the biodistribution in rat uterus at 1 hour after intravenous dose of 50 microCi of drug in 10%ethanol saline; assay type: ADME, organism-based; summary of the method: as §3
Rattus norvegicus [25] = assay: Tested in vivo for the biodistribution in rat liver after 3 hours following an intravenous dose of 50 microCi of drug in 10%ethanol saline; assay type: ADME, organism-based; summary of the method: as §1
Rattus norvegicus [26] = assay: Tested in vivo for the biodistribution in rat muscle after 3 hours following an intravenous dose of 50 microCi of drug in 10%ethanol saline; assay type: ADME, organism-based, Muscle tissue; summary of the method: as §1
Rattus norvegicus [27] = assay: Tested in vivo for the biodistribution in rat fat at 1 hour after intravenous dose of 50 microCi of the drug and 15 ug of estradiol; assay type: ADME, organism-based, Adipose tissue
Rattus norvegicus [28] = assay: Tested in vivo for the biodistribution in rat uterus after 3 hours following an intravenous dose of 50 microCi of drug in 10%ethanol saline; assay type: ADME, organism-based; summary of the method: as §1
Rattus norvegicus [29] = assay: Tested in vivo for the biodistribution in rat ovaries after 3 hours following an intravenous dose of 50 microCi of drug in 10%ethanol saline; assay type: ADME, organism-based, Female gonad; summary of the method: as §1
Rattus norvegicus [30] = assay: Tested in vivo for the biodistribution in rat thymus at 1 hour after intravenous dose of 50 microCi of the drug and 15 ug of estradiol; assay type: ADME, organism-based; summary of the method: as §1
Rattus norvegicus [31] = assay: Tested in vivo for the biodistribution in rat uterus/blood at 1 hour after intravenous dose of 50 microCi of drug in 10%ethanol saline; assay type: ADME, organism-based; summary of the method: as §3
Rattus norvegicus [32] = assay: Tested in vivo for the biodistribution in rat muscle at 1 hour after intravenous dose of 50 microCi of the drug and 15 ug of estradiol; assay type: ADME, organism-based, Muscle tissue; summary of the method: as §1
Rattus norvegicus [33] = assay: Tested in vivo for the biodistribution in rat bone at 1 hour after intravenous dose of 50 microCi of the drug and 15 ug of estradiol; assay type: ADME, organism-based, Bone element
Rattus norvegicus [34] = assay: Tested in vivo for the biodistribution in rat thymus after 3 hours following an intravenous dose of 50 microCi of drug in 10%ethanol saline; assay type: ADME, organism-based; summary of the method: as §1
Rattus norvegicus [35] = assay: Tested in vivo for the biodistribution in rat uterus/blood after 3 hours following an intravenous dose of 50 microCi of drug in 10%ethanol saline; assay type: ADME, organism-based; summary of the method: as §3
Rattus norvegicus [36] = assay: Tested in vivo for the biodistribution in rat liver at 1 hour after intravenous dose of 50 microCi of the drug and 15 u g of estradiol; assay type: ADME, organism-based; summary of the method: as §1
Rattus norvegicus [37] = assay: Tested in vivo for the biodistribution in rat kidney after 3 hours following an intravenous dose of 50 microCi of drug in 10%ethanol saline; assay type: ADME, organism-based; summary of the method: as §2
Rattus norvegicus [38] = assay: Tested in vivo for the biodistribution in rat ovaries at 1 hour after intravenous dose of 50 microCi of drug in 10%ethanol saline; assay type: ADME, organism-based, Female gonad; summary of the method: as §1

C#C[C@]1(O)CC[C@H]2[C@@H]3CCc4cc(O)ccc4[C@H]3CC[C@@]21C [ETHINYL ESTRADIOL]
relative binding affinity (RBA) [1]: 3.51 | logP [2]: 3.42 | relative binding affinity (RBA) [3]: 1.81

C#C[C@]1(O)CC[C@H]2[C@@H]3CCc4cc(O)ccc4[C@H]3[C@@H](OC)C[C@@]21C [MOXESTROL]
relative binding affinity (RBA) [1]: 0.023 | logP [2]: 3.01 | NSB [4]: 0.76 | BSI [5]: 243 | relative binding affinity (RBA) [3]: 0.071

CCC1C[C@]2(C)[C@@H](O)CC[C@H]2[C@@H]2CCc3cc(O)ccc3[C@@H]12 (some centres undefined)
relative binding affinity (RBA) [1]: 1.21 | logP [2]: 3.9 | NSB [4]: 2.1 | BSI [5]: 648 | relative binding affinity (RBA) [3]: 40.8

C[C@]12CC[C@@H]3c4ccc(O)cc4CC[C@H]3[C@@H]1CC[C@@H]2O [ESTRADIOL]
relative binding affinity (RBA) [1]: 100 | logP [2]: 3.26 | relative binding affinity (RBA) [3]: 100

C#C[C@]1(O)CC[C@H]2[C@@H]3CCc4cc(O)ccc4[C@H]3C(CC)C[C@@]21C (some centres undefined)
relative binding affinity (RBA) [1]: 0.347 | logP [2]: 4.28 | NSB [4]: 2.86 | BSI [5]: 331 | relative binding affinity (RBA) [3]: 41.2

C#C[C@]1(O)[C@@H](F)C[C@H]2[C@@H]3CCc4cc(O)ccc4[C@H]3[C@@H](CC)C[C@@]21C
relative binding affinity (RBA) [1]: 0.147 | Injected (Rattus norvegicus [6]): 0.725% | Injected (Rattus norvegicus [7]): 0.709% | Injected (Rattus norvegicus [8]): 4.023% | Injected (Rattus norvegicus [9]): 3.375% | logP [2]: 4.12 | Injected (Rattus norvegicus [10]): 1.886% | Injected (Rattus norvegicus [11]): 4.03% | Injected (Rattus norvegicus [12]): 3.5% | Injected (Rattus norvegicus [13]): 0.144% | Injected (Rattus norvegicus [14]): 0.227% | Injected (Rattus norvegicus [15]): 1.606% | Injected (Rattus norvegicus [16]): 0.264% | Injected (Rattus norvegicus [17]): 1.712% | Injected (Rattus norvegicus [18]): 1.365% | Injected (Rattus norvegicus [19]): 0.88% | Injected (Rattus norvegicus [20]): 1.805% | Injected (Rattus norvegicus [21]): 11.41% | Injected (Rattus norvegicus [22]): 23.55% | Injected (Rattus norvegicus [23]): 0.815% | Injected (Rattus norvegicus [24]): 8.2% | Injected (Rattus norvegicus [25]): 4.003% | NSB [4]: 2.43 | Injected (Rattus norvegicus [26]): 0.382% | Injected (Rattus norvegicus [27]): 2.174% | Injected (Rattus norvegicus [28]): 9.09% | Injected (Rattus norvegicus [29]): 3.115% | Injected (Rattus norvegicus [30]): 0.277% | Injected (Rattus norvegicus [31]): 33.61% | Injected (Rattus norvegicus [32]): 0.262% | Injected (Rattus norvegicus [33]): 1.037% | Injected (Rattus norvegicus [34]): 0.493% | Injected (Rattus norvegicus [35]): 64.53% | Injected (Rattus norvegicus [36]): 3.888% | BSI [5]: 189 | Injected (Rattus norvegicus [37]): 1.03% | Injected (Rattus norvegicus [38]): 3.934% | relative binding affinity (RBA) [3]: 11

CO[C@H]1C[C@]2(C)[C@@H](O)CC[C@H]2[C@@H]2CCc3cc(O)ccc3[C@H]21
relative binding affinity (RBA) [1]: 0.26 | logP [2]: 2.72 | NSB [4]: 0.57 | BSI [5]: 151 | relative binding affinity (RBA) [3]: 1.72
